The values that follow come from ChEMBL document CHEMBL4251669, “Identification of Gibberellic Acid Derivatives That Deregulate Cholesterol Metabolism in Prostate Cancer Cells” (2018).

Active and inactive are the calls of the source. The calls are words filed in the database; no cut-off is given here.

The subject of assay [1] is LNCaP. Put plainly: Induction of cholesterol metabolism deregulation in human LNCAP cells assessed as reduction in NBD-cholesterol uptake at 10 uM after 48 hrs by DAPI/Alexa fluor 633 phalloidin staining based high-content imaging analysis. Type of assay: functional, cell-based.
Assay [2] concerns LNCaP. Description: Cytotoxicity against human LNCAP cells assessed as reduction in cell viability at 10 uM after 72 hrs by alamar blue assay relative to control. The assay is classed as functional. The procedure, abridged:
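LNCaP cells (ATCC) in phenol-red-free RPMI-1640 with 5% FBS, 37 °C, 5% CO2, seeded 4000/well for 24 h, then exposed 72 h. Stocks in DMSO, final DMSO 0.3%; DMSO as negative and vinblastine 50 nM as positive control. Viability read by alamarBlue metabolic reduction. Triplicate points, at least three independent experiments.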
Background: The colour change of resazurin is a common sign of viable cells or microbes.

Assay [3] has as its system LNCaP. Put plainly: Induction of cholesterol metabolism deregulation in human LNCAP cells assessed as reduction in NBD-cholesterol uptake at 30 uM after 48 hrs by DAPI/Alexa fluor 633 phalloidin staining based high-content imaging analysis. Type of assay: functional, cell-based. The procedure, abridged: (§1)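 LNCaP seeded 72 h on poly-L-ornithine-coated plates and treated 48 h in three replicate wells: DMSO vehicle, compounds at 30 μM, TOFA 10 μM or orlistat 20 μM. Then 3 h at 37 °C in serum-free RPMI with 0.2% BSA and 15 μM NBD-cholesterol. PFA-fixed, glycine-quenched, stained with DAPI and phalloidin. Imaged at 10× to 1000 cells/well; per-cell NBD mean fluorescence, about 3000 cells/treatment, mean ± SD.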

Assay [4] has as its system LNCaP. Description: Induction of cholesterol metabolism deregulation in human LNCAP cells assessed as effect on fatty acid uptake at 30 uM after 48 hrs by DAPI/Alexa fluor 633 phalloidin staining based high-content imaging analysis. Type of assay: functional, cell-based.
Assay [5] deals with LNCaP. Put plainly: Induction of cholesterol metabolism deregulation in human LNCAP cells assessed as effect on cellular lipid content at 30 uM after 48 hrs by DAPI/Alexa fluor 633 phalloidin staining based high-content imaging analysis. Type of assay: functional, cell-based.
Assay [6] relates to LNCaP. Description: Induction of cholesterol metabolism deregulation in human LNCAP cells assessed as reduction in free NBD-cholesterol uptake.
The subject of assay [7] is LNCaP. Put plainly: Induction of cholesterol metabolism deregulation in human LNCAP cells assessed as reduction in NBD-cholesterol uptake at 20 uM after 48 hrs by DAPI/Alexa fluor 633 phalloidin staining based high-content imaging analysis. The assay is classed as functional, cell-based. The procedure, abridged: as §1

With `CCCCCCCCCCCCCCOc1ccc(C(=O)O)o1`, the result in the assay on LNCaP [1] was Active.
With `C=C1C[C@]23C[C@@]1(O)CC[C@H]2[C@@]12C=C[C@H](O)[C@](C)(C(=O)O1)[C@H]2[C@@H]3C(=O)NCCc1ccccn1`, the Activity in the assay with LNCaP [2] is on record as below 30%. Moreover, the result in the assay on LNCaP [3] and in the assay with LNCaP [6] was Active. In addition, the result in the assay with LNCaP [4] and with LNCaP [5] was inactive.
In the case of `C=C1C[C@]23C[C@@]1(O)CC[C@H]2[C@@]12C=C[C@H](O)[C@](C)(C(=O)O1)[C@H]2[C@@H]3C(=O)NCc1ccc(Br)cc1`, the Activity in the assay with LNCaP [2] is below 30%. The outcome in the assay on LNCaP [3] and in the assay on LNCaP [6] was Active. Further, the result with LNCaP [4] and in the assay with LNCaP [5] was inactive.
Take `C=C1C[C@]23C[C@@]1(O)CC[C@H]2[C@@]12C=C[C@H](O)[C@](C)(C(=O)O1)[C@H]2[C@@H]3C(=O)NCCc1ccccc1`: in the assay on LNCaP [2], the Activity is listed as below 30%.
On to `C=C1C[C@]23C[C@@]1(O)CC[C@H]2[C@@]12C=C[C@H](O)[C@](C)(C(=O)O1)[C@H]2[C@@H]3C(=O)NCCc1cccs1`, for which the Activity in the assay on LNCaP [2] is below 30%.
With `C=C1C[C@]23C[C@@]1(O)CC[C@H]2[C@@]12C=C[C@H](O)[C@](C)(C(=O)O1)[C@H]2[C@@H]3C(=O)NCc1ccccc1`, in the assay with LNCaP [2], the Activity is below 30%.
For `C=C1C[C@]23C[C@@]1(O)CC[C@H]2[C@@]12C=C[C@H](O)[C@](C)(C(=O)O1)[C@H]2[C@@H]3C(=O)NCc1ccc(OC)cc1`, the Activity in the assay on LNCaP [2] was below 30%.
With `C=C1C[C@]23C[C@@]1(O)CC[C@H]2[C@@]12C=C[C@H](O)[C@](C)(C(=O)O1)[C@H]2[C@@H]3C(=O)NCCc1ccc(OC)cc1`, the Activity in the assay with LNCaP [2] is below 30%.
Turning to `C=C1C[C@]23C[C@@]1(O)CC[C@H]2[C@@]12C=C[C@H](O)[C@](C)(C(=O)O1)[C@H]2[C@@H]3C(=O)NCc1ccc(F)cc1`, the Activity in the assay with LNCaP [2] was below 30%.
For the compound `C=C1C[C@]23C[C@@]1(O)CC[C@H]2[C@@]12C=C[C@H](O)[C@](C)(C(=O)O1)[C@H]2[C@@H]3C(=O)NCCc1ccc(Br)cc1`, the Activity with LNCaP [2] is below 30%. Further, the outcome with LNCaP [3] and in the assay on LNCaP [6] was Active. Moreover, the outcome in the assay on LNCaP [4] and in the assay with LNCaP [5] was inactive.
For the compound `C=C1C[C@]23C[C@@]1(O)CC[C@H]2[C@@]12C=C[C@H](O)[C@](C)(C(=O)O1)[C@H]2[C@@H]3C(=O)NCCc1ccc(F)cc1`, the Activity with LNCaP [2] is listed as below 30%. Further, the outcome with LNCaP [3] and in the assay with LNCaP [6] was Active. For the same compound, the result with LNCaP [4] and with LNCaP [5] was inactive.
For `C=C1C[C@]23C[C@@]1(O)CC[C@H]2[C@@]12C=C[C@H](O)[C@](C)(C(=O)O1)[C@H]2[C@@H]3C(=O)NCCc1ccc(Cl)cc1`, the Activity in the assay with LNCaP [2] is on record as below 30%.
For `C=C1C[C@]23C[C@@]1(O)CC[C@H]2[C@@]12C=C[C@H](O)[C@](C)(C(=O)O1)[C@H]2[C@@H]3C(=O)O` [GIBBERELLIN GA3], the Activity in the assay on LNCaP [2] was below 30%. Further, in the assay with LNCaP [3], the outcome was Active. The result with LNCaP [4] and in the assay with LNCaP [5] was inactive.
On to `CCCCCCCCCCC[C@@H](C[C@@H]1OC(=O)[C@H]1CCCCCC)OC(=O)[C@H](CC(C)C)NC=O`, for which the outcome in the assay with LNCaP [7] was Active.
Consider `C=C1C[C@]23C[C@@]1(O)CC[C@H]2[C@@]12C=C[C@H](O)[C@](C)(C(=O)O1)[C@H]2[C@@H]3C(=O)NCc1ccc(Cl)cc1`, for which the Activity with LNCaP [2] is reported as below 30%. Further, the result in the assay on LNCaP [3] and in the assay with LNCaP [6] was Active. Further, the result in the assay with LNCaP [4] and in the assay on LNCaP [5] was inactive.
